# Assay results reported in ChEMBL document CHEMBL1124863, “Antiandrogenic steroidal sulfonylpyrazoles” (1990).
# The source made the active and inactive calls. No cut-off for these calls is given here.
# Organism: Rattus norvegicus
# Assay: Antiandrogenic activity as the dose required to inhibit testosterone propionate-induced rat ventral prostate weight gain in castrated immature rat by 50%.
# Format: functional, Prostate gland
# Conditions: not given
# Method in brief: (§1)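 Weanling male Sprague-Dawley rats castrated; dosing began 1 week later, grouped by body weight. […] Rats weighed and killed the next day; ventral prostate removed, blotted, weighed. ED50 read graphically as dose halving TP-stimulated prostate weight gain.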
row,SMILES,ED50 [mg/kg]
1,C#C[C@]1(O)CC[C@H]2[C@@H]3CC[C@H]4Cc5nn(S(C)(=O)=O)cc5C[C@]4(C)[C@H]3CC[C@@]21C (stereo in doubt; 1) [ZANOTERONE],15
2,C#C[C@]1(O)CC[C@H]2[C@@H]3CC[C@H]4Cc5nn(S(C)(=O)=O)cc5C[C@]4(C)[C@H]3CC[C@@]21C (stereo in doubt; 28) [ZANOTERONE],40

# Same assay, conditions: Rattus norvegicus, Prostate gland; read-out: ED50
row,SMILES,ED50 [mg/kg]
1,C#C[C@]1(O)CCC2C3CC[C@H]4Cc5nn(S(=O)(=O)CCCC)cc5C[C@]4(C)C3CC[C@@]21C (stereo partly specified),> 100
2,C[C@]1(O)CCC2C3CC[C@H]4Cc5nn(S(C)(=O)=O)cc5C[C@]4(C)C3CC[C@@]21C (stereo partly specified),10
3,CC1=C2CCC3C(CC[C@@]4(C)C3CC[C@]4(C)O)[C@@]2(C)Cc2cn(S(C)(=O)=O)nc21 (stereo partly specified),3
4,C[C@]12CCC3C(CC[C@H]4Cc5nn(S(C)(=O)=O)cc5C[C@]34C)C1CC[C@@H]2O (stereo partly specified),> 100
5,C#C[C@]1(O)CCC2C3CC[C@H]4Cc5nn(S(=O)(=O)CC)cc5C[C@]4(C)C3CC[C@@]21C (stereo partly specified),100
6,C#C[C@]1(O)CCC2C3CC[C@H]4Cc5nn(S(=O)(=O)C(C)C)cc5C[C@]4(C)C3CC[C@@]21C (stereo partly specified),> 100
7,CC(C)C(=O)Nc1ccc([N+](=O)[O-])c(C(F)(F)F)c1 [FLUTAMIDE],5
8,C#C[C@]1(O)CCC2C3CCC4=C(Cl)c5nn(S(C)(=O)=O)cc5C[C@]4(C)C3CC[C@@]21C (stereo partly specified),> 100
9,C[C@]12Cc3cn(S(C)(=O)=O)nc3C=C1CCC1C2CC[C@@]2(C)C1CC[C@]2(C)O (stereo partly specified),16
10,CC(=O)O[C@]1(C(C)=O)CC[C@H]2[C@@H]3C=C(Cl)C4=CC(=O)[C@@H]5C[C@@H]5[C@]4(C)[C@H]3CC[C@@]21C [CYPROTERONE ACETATE],18
11,CC(O)(CS(=O)(=O)c1ccc(F)cc1)C(=O)Nc1ccc(C#N)c(C(F)(F)F)c1 (stereo unspecified) [BICALUTAMIDE],4
12,C#C[C@]1(O)CCC2C3CCC4=C(C)c5nn(S(C)(=O)=O)cc5C[C@]4(C)C3CC[C@@]21C (stereo partly specified),14
13,C#C[C@]1(O)CCC2C3CC[C@H]4Cc5n[nH]cc5C[C@]4(C)C3CC[C@@]21C (stereo partly specified),50
14,C#C[C@]1(O)CCC2C3CCC4=Cc5nn(S(C)(=O)=O)cc5C[C@]4(C)C3CC[C@@]21C (stereo partly specified),< 100
15,CC[C@]1(O)CCC2C3CC[C@H]4Cc5nn(S(C)(=O)=O)cc5C[C@]4(C)C3CC[C@@]21C (stereo partly specified),41
16,C[C@]12Cc3cn(S(C)(=O)=O)nc3C=C1CCC1C2CC[C@@]2(C)C1CC[C@@H]2O (stereo partly specified),> 100
17,C#C[C@]1(O)CCC2C3CC[C@H]4Cc5c(c[nH][n+]5S(C)(=O)=O)C[C@]4(C)C3CC[C@@]21C (stereo partly specified),> 100
18,C[C@]12CCC3C(CC[C@H]4Cc5nn(S(C)(=O)=O)cc5C[C@]34C)C1CCC2=O (stereo partly specified),100
19,C#C[C@]1(O)CCC2C3CC[C@H]4Cc5nn(S(=O)(=O)CCC)cc5C[C@]4(C)C3CC[C@@]21C (stereo partly specified),< 100
20,CC(C)(O)C(=O)Nc1ccc([N+](=O)[O-])c(C(F)(F)F)c1 [HYDROXYFLUTAMIDE],4
21,CC(=O)[C@@]1(O)CC[C@H]2[C@@H]3C=C(Cl)C4=CC(=O)[C@@H]5C[C@@H]5[C@]4(C)[C@H]3CC[C@@]21C [CYPROTERONE],87

# Biological target: T1, Androgen receptor (Rattus norvegicus) (UniProt P15207)
# T1 sequence (whole entry): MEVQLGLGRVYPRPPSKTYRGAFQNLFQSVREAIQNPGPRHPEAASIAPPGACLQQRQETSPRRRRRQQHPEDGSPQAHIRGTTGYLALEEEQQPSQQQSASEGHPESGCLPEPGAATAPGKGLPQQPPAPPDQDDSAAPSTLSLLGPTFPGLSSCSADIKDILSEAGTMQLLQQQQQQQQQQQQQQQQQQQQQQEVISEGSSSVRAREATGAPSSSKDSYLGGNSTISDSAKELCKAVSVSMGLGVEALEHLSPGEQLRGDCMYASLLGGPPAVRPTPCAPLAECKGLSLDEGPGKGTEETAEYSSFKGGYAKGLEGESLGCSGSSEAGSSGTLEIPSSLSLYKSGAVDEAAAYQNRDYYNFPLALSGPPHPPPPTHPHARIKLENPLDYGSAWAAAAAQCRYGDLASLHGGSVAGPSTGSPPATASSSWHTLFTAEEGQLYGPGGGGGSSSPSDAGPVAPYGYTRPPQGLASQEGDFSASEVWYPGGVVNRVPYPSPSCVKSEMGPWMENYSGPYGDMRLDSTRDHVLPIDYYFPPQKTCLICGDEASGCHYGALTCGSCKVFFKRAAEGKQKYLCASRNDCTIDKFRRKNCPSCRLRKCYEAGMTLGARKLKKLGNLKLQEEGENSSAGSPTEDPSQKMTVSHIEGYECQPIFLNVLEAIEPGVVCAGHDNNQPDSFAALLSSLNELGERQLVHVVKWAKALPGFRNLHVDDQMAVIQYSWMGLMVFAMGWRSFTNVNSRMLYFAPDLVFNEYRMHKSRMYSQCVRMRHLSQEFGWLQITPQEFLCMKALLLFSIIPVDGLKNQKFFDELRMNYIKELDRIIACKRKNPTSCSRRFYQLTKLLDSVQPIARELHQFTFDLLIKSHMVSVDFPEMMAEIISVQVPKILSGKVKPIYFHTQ
# Assay: Anti-androgenic activity, inhibition of testosterone propionate induced rat ventral prostate (castrated immature rat) weight gain
# Format: functional
# Conditions: Prostate gland
# Method in brief: as §1
row,SMILES,ED50 [mg/kg]
1,C=C[C@]1(O)CCC2C3CC[C@H]4Cc5nn(S(C)(=O)=O)cc5C[C@]4(C)C3CC[C@@]21C (stereo partly specified),33

# Biological target: T1, Androgen receptor (Rattus norvegicus)
# Conditions: Prostate gland
row,SMILES,Increase
1,C[C@]1(O)CCC2C3CC[C@H]4Cc5nn(S(C)(=O)=O)cc5C[C@]4(C)C3CC[C@@]21C (stereo partly specified),inactive
2,C=C[C@]1(O)CCC2C3CC[C@H]4Cc5nn(S(C)(=O)=O)cc5C[C@]4(C)C3CC[C@@]21C (stereo partly specified),inactive
3,CC1=C2CCC3C(CC[C@@]4(C)C3CC[C@]4(C)O)[C@@]2(C)Cc2cn(S(C)(=O)=O)nc21 (stereo partly specified),inactive
4,C[C@]12Cc3cn(S(C)(=O)=O)nc3C=C1CCC1C2CC[C@@]2(C)C1CC[C@]2(C)O (stereo partly specified),inactive
5,C#C[C@]1(O)CCC2C3CCC4=C(C)c5nn(S(C)(=O)=O)cc5C[C@]4(C)C3CC[C@@]21C (stereo partly specified),inactive
6,C#C[C@]1(O)CC[C@H]2[C@@H]3CC[C@H]4Cc5nn(S(C)(=O)=O)cc5C[C@]4(C)[C@H]3CC[C@@]21C (stereo in doubt; 1),inactive
7,C#C[C@]1(O)CCC2C3CCC4=Cc5nn(S(C)(=O)=O)cc5C[C@]4(C)C3CC[C@@]21C (stereo partly specified),inactive
8,C#C[C@]1(O)CC[C@H]2[C@@H]3CC[C@H]4Cc5nn(S(C)(=O)=O)cc5C[C@]4(C)[C@H]3CC[C@@]21C (stereo in doubt; 28),inactive
9,CC[C@]1(O)CCC2C3CC[C@H]4Cc5nn(S(C)(=O)=O)cc5C[C@]4(C)C3CC[C@@]21C (stereo partly specified),inactive
10,C#C[C@]1(O)CCC2C3CC[C@H]4Cc5c(c[nH][n+]5S(C)(=O)=O)C[C@]4(C)C3CC[C@@]21C (stereo partly specified),inactive
11,C[C@]12CCC3C(CC[C@H]4Cc5nn(S(C)(=O)=O)cc5C[C@]34C)C1CCC2=O (stereo partly specified),inactive
12,CC(C)(O)C(=O)Nc1ccc([N+](=O)[O-])c(C(F)(F)F)c1 [HYDROXYFLUTAMIDE],inactive
